The values below come from the EternaBench riboswitch data.

In the data set the test system is MS2 coat protein. Description: apparent Kd, MS2 coat protein; higher = weaker binding; RNA-MaP array; FMN 200 µM where present. The procedure, abridged: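 SNAP-549-labelled MS2 coat protein, doubled from 0.7 or 1.5 nM to 3 µM, was titrated over designs transcribed by stalled E. coli RNA polymerase on Illumina sequencing-chip clusters. Titrations were run without and then with constant ligand in 100 mM Tris-HCl pH 7.5, 80 mM KCl, 4 mM MgCl2, BSA, DTT, yeast tRNA and Tween-20. The apparent Kd is the median of filtered per-cluster fits to green signal normalised to red-channel RNA signal and control-cluster median Fmax.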

The mark [1] stands for this setting: designed as: OFF switch for flavin mononucleotide, no ligand.
Where [2] appears, read: ligand present: flavin mononucleotide, designed as: OFF switch for flavin mononucleotide.
Where [3] appears, read: designed as: ON switch for flavin mononucleotide, no ligand.
[4] abbreviates: ligand present: flavin mononucleotide, designed as: ON switch for flavin mononucleotide.

A word on the apparent Kd: it is the concentration giving half-maximal binding under the conditions of the assay.

For the sequence “UGUGCCUCGAGAGGAUAUACAUGAGGAUCACCCAUGUAAGUAGAGGUGGAAACACCUCUACAAAUGUAGAAGGCUCGAGGCACA”, the “apparent Kd” value reads like this: under setting [1], 20.6 nM; under setting [2], 58.3 nM.
As for “GAGAAGAAGUUAGGAUAUUGGAUAGGGACGGAAUAAGAAGGAGCACAUACAUGAGGAUCACCCAUGUUAGAAGAAGAGAUCCUC”, the “apparent Kd” value stood at 545 nM under setting [1] and 253 nM under setting [2].
On the same counts, the results for “UUCGUGCAGCUUUGUUGUACGCGUACAUGAGGAUCACCCAUGUAGGAUAUGGUACGCUUUGCGUGCUAGAAGGAUAUGGAGAGG” are 13.2 nM and 15.4 nM.
As for “UGUUAAUAAGAGAAGGAGGACUUCAUGAGGAUCACCCAUGUGUUAGUACUUAGGAUAUUUAAUAACAUGAGGAUCACCCAUGUC”, the “apparent Kd” value under setting [3] turned out to be 45.2 nM and the “apparent Kd” value under setting [4] worked out at 40.4 nM.
On to “GCCAUCGCAUGAGGAUAUCCUCAGCUUUGCUGAGGAGAAGGCAUGUCAAUAGACAUGAGGAUCACCCAUGUAGUUAAGAUGGCA”, for which the “apparent Kd” value by setting is: under setting [3], 692 nM; under setting [4], 81.3 nM.
As to “GUUGUCUAUGUAGGAUAUGCGAGGCGAGCCUAAGCAGAAGGACAUGAGGAUCACCCAUGUAUUGCGGUCUGCGUUCAGAUCGCU”, the “apparent Kd” value is 38.1 nM under setting [1] and 141 nM under setting [2].
In the case of “GGAGAUACAUGAGGAUCACCCAUGUAGGAUAUCGGGCCUAUAUAUGGCGAAAGCCAUAUAUAGGCCGAGAAGGGCGUACACACC”, the “apparent Kd” value reads like this: under setting [1], 8.07 nM; under setting [2], 7.52 nM.
“UAGCCACAAGGAUAUACAUGAGGAUCACCCAUGUUUCCAGGAUGCCCUCUCAUGGGUUGUAGAAGGUGUCGGCG”: the “apparent Kd” value under setting [1] is 15.8 nM and the “apparent Kd” value under setting [2] amounted to 17.9 nM.
Regarding “CACCGUUAGAGAGGAUAUCGUACAUGAGGAUCACCCAUGUAAUAAAUGAGAAUUUCGGAUGUCUGCGAGAAGGCUCGAAUCGGC”, the “apparent Kd” value runs as follows: under setting [1], 34.6 nM; under setting [2], 27.9 nM.
“GUGGUCAGACAUGAGGAUCACCCAUGUGGAAUAAAUAAGGAAAAGGAUAUCGAAUAUAGGAUAUACGAGAAGGUUUGGUUGGUG”: the “apparent Kd” value under setting [3] came out at 96.5 nM and the “apparent Kd” value under setting [4] came out at 98.8 nM.
“GAAGUCUAUUGAGGAUAUCGUUAUCAAAGAUAAUGAGAAGGCAAACAAUCAUGAGGACAUGAGGAUCACCCAUGUUGUGACCAU”: the “apparent Kd” value was 26.6 nM under setting [3] and 13.6 nM under setting [4].
For the sequence “CUAUAUAAUACCUCAUGUACAUGAGGAUCACCCAUGUUAACUAAGGAUAUAUAUAUAUUAAUAAUGUAGAAGGUAGUACUAUUU”, the “apparent Kd” value is, setting by setting: under setting [1], 16 nM; under setting [2], 11.8 nM.
As to “ACGUUAAUUCGAGGAUAUCGGUGAUAUAAUUUACGAGAAGGCGAUAAUUGUGAUAAACUUAUAGACAUGAGGAUCACCCAUGUA”, the “apparent Kd” value runs as follows: under setting [3], 42.6 nM; under setting [4], 39.2 nM.
In the case of “GGAAAUCAUGUAGGAUAUGCAUGGCGAAGCUACGCAGAAGGACAUGAGGAUCACCCAUGUUAUAGCGUCCGUGAAAGGAUGCAA”, the “apparent Kd” value by setting is: under setting [1], 39.7 nM; under setting [2], 120 nM.
In the case of “CCACGUCACAUUAACAUGAGGAUCACCCAUGUCUCUUGACAUGAGGAUAUGGAUCCUAAUUGGAUCCAGAAGGCAUGGACGUGG”, the “apparent Kd” value was 1370 nM under setting [3] and 99.8 nM under setting [4].
Regarding “AAGCCACAUGAGGAUCACCCAUGUAUUUGACAGCGAGGAUAUGGGCCGCCAUGACGAGCACCAGAAGGCGCUGGUA”, the “apparent Kd” value under setting [3] was 20.9 nM and the “apparent Kd” value under setting [4] was found to be 16.3 nM.
Turning to “AUAUAUAUACAGAAGGUGCCAGCGAGAGCUGCACAUGAGGAUCACCCAUGUUGUCGGUGACGACGCAAGGAUAUGUAUAUAUAU”, the “apparent Kd” value was found to be 27 nM under setting [3] and 7.62 nM under setting [4].
Consider “GACUUGUUAGGAUAUCUUACAUUUGCAUCAUAGUAACCAUUGGAGAAGGGACAUGAGGAUCACCCAUGUUUGGA”, for which the “apparent Kd” value runs as follows: under setting [1], 31.6 nM; under setting [2], 30.1 nM.
In the same order, the values of “UAAGUGUGAGGAUAUUCGUAGUACACGGAGACGUGUAUUACGGAGAAGGCACAUGAGGAUCACCCAUGUUCCUU” are 20.7 nM and 182 nM.
With “AGCAUGGUAGGAUAUACGGAGCAUUAGGGUUUGUUAUGUGGACAUGAGGAUCACCCAUGUAGAAGGGCCGUGCA”, the “apparent Kd” value by setting is: under setting [1], 38.6 nM; under setting [2], 60 nM.
Turning to “UAUAACCAAGGAUAUACAUGAGGAUCACCCAUGUAAUAUAGUAUAAUAUAUGUAAAAUGUAGAAGGUGGGAUGU”, the “apparent Kd” value runs as follows: under setting [1], 32 nM; under setting [2], 34 nM.
“UCCACUGCUGAGAAGGGAUACGUCUGGUUCGCAUCAGGAUAUCGAUACAGUGCAGCAUGAGGACAUGAGGAUCACCCAUGUAUC”: the “apparent Kd” value was 11 nM under setting [3] and 8.98 nM under setting [4].
Take “CAGGGUAGAGGAUAUACGUAGGUACAGAUCUGUGUGUUCCUACAUGAGGAUCACCCAUGUAGAAGGCUAGCCUG”: the “apparent Kd” value under setting [1] was found to be 89.7 nM and the “apparent Kd” value under setting [2] stood at 324 nM.
For “ACUGUUAAGACAGGAUAUCGAUUAUAACCUCUAAAACAUGAGGAUCACCCAUGUAGUCCGUAUUGCGAGAAGGGUCAUCUUAGA”, the “apparent Kd” value under setting [3] is 274 nM and the “apparent Kd” value under setting [4] came to 205 nM.
As for “AUUUAUGGCCAGAAGGACAUGAGGAUCACCCAUGUAGGAUAUGGACGAUUUUGCUCGGCGGCUUGUUUAGGAAGCACCGGUGGU”, the “apparent Kd” value under setting [3] turned out to be 10.7 nM and the “apparent Kd” value under setting [4] came out at 6.85 nM.
“CCAUAAAAGAUCCAUUUUUACAACAUGAGGAUCACCCAUGUGCAGGAUAUCGUGAAAGUAAAAUACGAGAAGGGCAAGAACUGC”: the “apparent Kd” value is, setting by setting: under setting [1], 106 nM; under setting [2], 130 nM.
Regarding “UAAUAUUUAUAAUAUUAUUACAUUAGAAGGCAAGACAUGUGGAUACAUGAGGAUCACCCAUGUAUUGAGGAUAUAGACAUAUAU”, the “apparent Kd” value reads like this: under setting [1], 14.6 nM; under setting [2], 21.7 nM.
For “GGAUAAGACAGAGGAUAUACGUGCUAGAGAUACUAGCAAAAUUUCCUCACAUGAGGAUCACCCAUGUAGAAGGCUGUCCUAUCG”, the “apparent Kd” value by setting is: under setting [1], 16.9 nM; under setting [2], 291 nM.
In the case of “UGGUACAUGGGAGGAUAUGGGUUGAUAACAUGAGGAUCACCCAUGUUAAAUAUGGCGAGAGCCAACUAGAAGGCCCAUGUACCU”, the “apparent Kd” value runs as follows: under setting [3], 594 nM; under setting [4], 38.8 nM.
On to “CCCAAACUUGGGCUUGGCGGUGCAUAGGAUAUCCUUGAACAUGAGGAUCACCCAUGUACAACUGUGGAGAAGGGUGCAGGGCCU”, for which the “apparent Kd” value is, setting by setting: under setting [3], 132 nM; under setting [4], 17.3 nM.
Regarding “AGUUGAAGGUAGAAGGGUGACAUGAGGAUCACCCAUGUGCGAGCAUCGGACGAAGAUGGCUCGCCACAGGAUAUACCUUCAAUU”, the “apparent Kd” value runs as follows: under setting [3], 41.2 nM; under setting [4], 44.4 nM.
As to “GGAUCGAAUGUGAGGAUAUACCACUGGAUACAGUGGUAGAAGGCACAUGAGGAUCACCCAUGUCUCUACGAUCC”, the “apparent Kd” value turned out to be 19.6 nM under setting [1] and 111 nM under setting [2].
Turning to “GGAACCGCUCAGAAGGACAUGAGGAUCACCCAUGUAGGAUAUGACUCGGUCUUUACGUGGCGCCCUGCAUCAUCGUUAUCUGCU”, the “apparent Kd” value was found to be 165 nM under setting [3] and 23.1 nM under setting [4].
Consider “GUAGCAACAUGAGGAUCACCCAUGUAGGAUAUCGCUAUUGUAAUCAUGAAACAUGAUUACAAUAGCGAGAAGGACAUAUGCUAG”, for which the “apparent Kd” value was 14.9 nM under setting [1] and 12.8 nM under setting [2].
As to “CCCGACCAGAAGUCGGUACGGAGGAGAAGGCGCCUCCUGGGUCCACAUGAGGAUCACCCAUGUGGCGAGGAUAUCCUCAGUUUU”, the “apparent Kd” value by setting is: under setting [1], 13.7 nM; under setting [2], 119 nM.
With “GGUCGUCACAUUAACAUGAGGAUCACCCAUGUCAAAAGACAUGAGGAUAUGCAUAAUAAUAUAAAGCAGAAGGCAUGGACGACC”, the “apparent Kd” value is 240 nM under setting [3] and 14.4 nM under setting [4].
As to “GGUAUGGACAGAGGAUAUACCGAUAGGAGAUACUAUCGACUAUUCCUCACAUGAGGAUCACCCAUGUAGAAGGCUGUCCAUACG”, the “apparent Kd” value was found to be 17 nM under setting [1] and 65.5 nM under setting [2].
As to “AACUGACAUGAGGAUCACCCAUGUCAGGAUAUGACUUGAUAGAAAAUAAAAUAUCAUGUCAGAAGGGACAUGGA”, the “apparent Kd” value came out at 23.8 nM under setting [1] and 33.3 nM under setting [2].
As for “AACUCACAUGAGGAUCACCCAUGUGAGGAUAUAUAAAUAUAUAUGUUAUUAUAUAUUUAUAGAAGGCGCGUGAU”, the “apparent Kd” value is 44.1 nM under setting [1] and 46.9 nM under setting [2].
On to “AGCGCGGUCUCGCAGGAUAUCCACAAUCCUACAUGAGGAUCACCCAUGUCGCUGCAGGAUAUUAGGGAGAAGGGUGAUGCCGCGC”, for which the “apparent Kd” value was determined as 34.5 nM under setting [3] and 20.7 nM under setting [4].
Turning to “GUUGGCUGAGGAUAUGCUUGCGUGCGUUUGUGUCGCGGGUGACAUGAGGAUCACCCAUGUAGAAGGUGGUCGGC”, the “apparent Kd” value under setting [1] turned out to be 1530 nM and the “apparent Kd” value under setting [2] was found to be 980 nM.
Take “AAUCGGGAGCAGAAGGCAUGUAAUAAAACAUGAGGAUCACCCAUGUAGUUAAGGCGAAAGCCGCAUGAGGAUAUGCUCCCGUAA”: the “apparent Kd” value runs as follows: under setting [3], 5.39 nM; under setting [4], 4.99 nM.
For the sequence “ACUAGAUGAGGAUAUGCAUGUUUUCGUGUUCUUCUAGAUUAACAUGAGGAUCACCCAUGUAGAAGGCGUCAAUU”, the “apparent Kd” value is, setting by setting: under setting [1], 41.5 nM; under setting [2], 132 nM.
Consider “GCCUUACCGGUCAGGAUAUACACCCGUCACUCCUUGUAGAAGGGACAUGAGGAUCACCCAUGUACAUUACAUUC”, for which the “apparent Kd” value under setting [1] is 27.2 nM and the “apparent Kd” value under setting [2] turned out to be 26.8 nM.
As for “GCGUCAGAAUUAAUUGUGACAGGCAGAAGGCCAUAUUUCAUGUCAGACAUGAGGAUCACCCAUGUGGAGGAUAUGCAGUUACAC”, the “apparent Kd” value under setting [1] came to 43.4 nM and the “apparent Kd” value under setting [2] came out at 98.7 nM.
Regarding “AGUGUGUGGCAGGAUAUUCUGAUCGUGAGUCGGGAAGAAGGGUCUACAUGAGGAUCACCCAUGUGAGCGGUUGA”, the “apparent Kd” value runs as follows: under setting [1], 248 nM; under setting [2], 432 nM.
Regarding “CUGAUGUUAGGAUAUCAGGCUGUGCGCGAAAACGGGCGGCAUGAGAAGGAACAUGAGGAUCACCCAUGUGACGG”, the “apparent Kd” value by setting is: under setting [1], 47.3 nM; under setting [2], 124 nM.
On to “GGAUCUUGGGUCAGGAUAUGCUGAUAGUUAUGUCAGCAGAAGGGACAUGAGGAUCACCCAUGUGCUUGGUUUUG”, for which the “apparent Kd” value was 12.9 nM under setting [1] and 39.6 nM under setting [2].
